The values below come from ChEMBL document CHEMBL1649472, “Soft-tissue penetration of ceftobiprole in healthy volunteers determined by in vivo microdialysis” (Antimicrob Agents Chemother, 2009).

A short description of series [1]: AUC in plasma of healthy human at 500 mg, po administered at tablet formulation with maximum release by microdialysis. Format: ADME, organism-based.
Series [2] in a line: AUC in plasma of healthy human at 750 mg. po administered at tablet formulation with maximum release by microdialysis. Format: ADME, organism-based.
A short description of series [3]: AUC in plasma of healthy human at 500 mg, po administered at tablet formulation with immediate release by microdialysis. The series is classed as ADME, organism-based.
Series [4] is described as follows: AUC (0 to infinity) in plasma of healthy human at […] up to 12 hrs. The series is classed as ADME. Set-up: time infinity. An outline of the steps: (§1)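 Twelve healthy volunteers received a single 500 mg dose as a 2-h i.v. infusion. K2EDTA blood was drawn from the opposite arm from predose to 24 h over 13 timepoints. Plasma was precipitated with acetonitrile/formic acid and perchloric acid. Protein binding was measured by ultrafiltration at 2 and 12 h, and free levels were derived per subject. Analysis was noncompartmental: linear-trapezoidal AUC, with λz from terminal-phase regression.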

Series [5] can be described thus: Volume of distribution at steady state in plasma of healthy human at […] […]. Conditions: read-out: Vdss. The series is classed as ADME, organism-based. Put shortly: as §1
For the next series, the system named is Staphylococcus aureus. In words: Antibacterial activity against methicillin-resistant Staphylococcus aureus. The series is classed as functional.
For a further series, the system named is Streptococcus pneumoniae. In words: Antibacterial activity against penicillin-resistant Streptococcus pneumoniae. Format: functional.
Series [6] is described as follows: Cmax in adipose tissue of healthy human at 200 mg/l administered via microdialysis probe up to 12 hrs. Format: ADME, organism-based. Put shortly:
(§2)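 Twelve healthy volunteers were given a single 500 mg dose as a 2-h i.v. infusion. Microdialysis probes in skeletal muscle and s.c. adipose tissue were perfused with lactated Ringer's at 1.5 μl/min. Each probe was calibrated by retrodialysis with drug at 200 mg/liter, followed by a 4-h washout. Dialysate was collected every 20 min to 12 h, then at 16 and 24 h, and assayed by HPLC-UV. Values were recovery-corrected and analysed noncompartmentally.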

Series [7] is described as follows: Half life in adipose tissue of healthy human at 200 mg/l administered via microdialysis probe up to 12 hrs. Format: ADME, tissue-based. Put shortly: as §2
The nature of series [8]: AUClast in adipose tissue of healthy human at 200 mg/l administered via microdialysis probe up to 12 hrs. Format: ADME. Set-up: time < 12 hr. An outline of the steps:
as §2

A short description of series [9]: AUC (0 to infinity) in adipose tissue of healthy human at 200 mg/l administered via microdialysis probe up to 12 hrs. The series is classed as ADME. Set-up: time infinity. Put shortly:
as §2

Series [10] can be described thus: Cmax in muscle of healthy human at 200 mg/l administered via microdialysis probe up to 12 hrs. Format: ADME, organism-based, Muscle tissue. Put shortly:
as §2

Series [11] can be described thus: Half life in muscle of healthy human at 200 mg/l administered via microdialysis probe up to 12 hrs. The series is classed as ADME, tissue-based, Muscle tissue. Put shortly: as §2
Series [12] can be described thus: AUClast in muscle of healthy human at 200 mg/l administered via microdialysis probe up to 12 hrs. The series is classed as ADME, tissue-based, Muscle tissue. Also on record: time < 12 hr. Put shortly:
as §2

Series [13] can be described thus: AUC (0 to infinity) in muscle of healthy human at 200 mg/l administered via microdialysis probe up to 12 hrs. The series is classed as ADME, tissue-based, Muscle tissue. Also on record: time infinity. Put shortly: as §2
A short description of series [14]: Ratio of AUC in adipose tissue to fAUC in plasma of healthy human at 200 mg/l administered via microdialysis probe up to 12 hrs. Particulars: other. The series is classed as ADME.
A short description of series [15]: fT>MIC in adipose tissue of healthy human at 500 mg, iv by microdialysis.
A short description of series [16]: fT>MIC in skeletal muscle of healthy human at 500 mg, iv by microdialysis.
Series [17] is described as follows: AUC in plasma of healthy human at 400 mg, po by microdialysis. The series is classed as ADME, organism-based.

SMILES strings stand for the structures. ≈ marks a conversion by molar mass, not a printed value.

For the compound `N[C@@H](C(=O)N[C@@H]1C(=O)N2C(C(=O)O)=C(Cl)CS[C@H]12)c1ccccc1` [CEFACLOR ANHYDROUS], the AUC (commonly the area under the concentration-time curve, a measure of exposure) in [1] is 13700 ng·h/mL; in series [2], 22100 ng·h/mL; in [3], 17600 ng·h/mL.

For `Nc1nc(/C(=N/O)C(=O)N[C@@H]2C(=O)N3C(C(=O)O)=C(/C=C4\CCN([C@@H]5CCNC5)C4=O)CS[C@H]23)ns1` [CEFTOBIPROLE], the results for the AUC(0-inf) in series [4], in series [9] and in series [13] were 98000 ng·h/mL, 36500 ng·h/mL and 53200 ng·h/mL, respectively. In addition, the Vd in series [5] amounted to 14.6 L. The MIC90 with Staphylococcus aureus and in the series on Streptococcus pneumoniae was 2 µg/mL (≈ 3.74 µM) each time. Besides, the values for the Cmax in series [6] and in series [10] were 9610 ng/mL and 14000 ng/mL, respectively. Moreover, the values for the half-life in [7] and in series [11] were 2.56 h and 2.61 h, respectively. The figures for the area under the curve AUC(0-t) at 12 h in [8] and in series [12] were 34300 ng·h/mL and 50600 ng·h/mL, respectively. For the same compound, in [14], the “Ratio AUC” value is reported as 0.49. Also, the Efficacy in [15] came to 35.1%; in series [16], 53.6%.

Compound `C=CC1=C(C(=O)O)N2C(=O)[C@@H](NC(=O)/C(=N\OCC(=O)O)c3csc(N)n3)[C@H]2SC1` [CEFIXIME] came in with an AUC in [17] of 25600 ng·h/mL.

As to `COCC1=C(C(=O)O)N2C(=O)[C@@H](NC(=O)/C(=N\OC)c3csc(N)n3)[C@H]2SC1` [CEFPODOXIME], the AUC in [17] was determined as 22400 ng·h/mL.
